STAT1 blocker: STAT1 signaling inhibitors, primary screen, cell-based, HTS, luciferase reporter. NIH 3T3 STAT1-luciferase reporter, IFN-gamma, luminescence. inhibition, % at 5.5 µM. actives 0.35% (n = 200,000). AID 920, 2007;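 active = inhibition above a set limit, the mean inhibition across all tested compounds plus 3 SD, cut at about 34% in these data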
FLuc stim CS: FLuc activators, initial screening, artefact control for FLuc-dependent activation tests, biochemical, ATPlite luminescence. ATPlite luciferase biochemical, 10 min; 0 = ATP-free wells, 1 = DMSO control. activation factor at 10 µM. Luciferin 4-monooxygenase (Photinus pyralis), P08659. 200,000 tested, under 10 active;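 active = luciferase activation factor, scaled between plate controls, of at least 2 with compound at 10 µM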
Target sequence (P08659 whole entry, looked up): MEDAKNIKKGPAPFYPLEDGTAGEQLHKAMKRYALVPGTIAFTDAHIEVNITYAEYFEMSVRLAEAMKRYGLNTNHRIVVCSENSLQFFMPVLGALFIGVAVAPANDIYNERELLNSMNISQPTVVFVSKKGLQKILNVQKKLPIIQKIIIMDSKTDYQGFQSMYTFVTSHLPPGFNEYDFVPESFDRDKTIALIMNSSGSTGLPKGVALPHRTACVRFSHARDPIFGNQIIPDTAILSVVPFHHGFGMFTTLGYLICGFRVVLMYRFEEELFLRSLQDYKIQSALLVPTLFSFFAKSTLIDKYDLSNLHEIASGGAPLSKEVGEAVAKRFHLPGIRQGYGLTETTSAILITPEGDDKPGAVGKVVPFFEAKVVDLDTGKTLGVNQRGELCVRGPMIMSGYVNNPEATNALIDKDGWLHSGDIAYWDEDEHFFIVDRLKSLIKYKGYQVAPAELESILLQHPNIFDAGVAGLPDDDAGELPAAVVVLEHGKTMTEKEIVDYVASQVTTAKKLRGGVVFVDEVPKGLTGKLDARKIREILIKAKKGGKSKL
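System: luciferase plus luciferin reagent, cell-free; medium: PBS as buffer for the ATP substrate; dosing: test compounds dosed from 2 mM stocks in 100% DMSO; timing: 10 min post-reagent at room temperature; measured by: luminescence measurement of luciferase light output; evaluation: luciferase activation, seen as luminescence increase over controls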
FLuc inh counter: firefly luciferase enzyme inhibitors, primary screen, artefact control for luciferase-based inhibitor screens, biochemical, luminescence, ATPLite; 10 min; actives 1.5% (n = 200,000); inhibition, % at 10 µM; AID 1006, 2008;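 active = inhibition above about 50% when tested at 10 µM, limit read from the data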
STAT1 act: STAT1 signaling activators, primary screen, cell-based, HTS, luciferase reporter. activation (% of control), % at 5.5 µM. AID 932, 2007. NIH 3T3 STAT1-luciferase reporter, IFN-gamma, luminescence; 100% = IFN-gamma alone, no compound. actives 2.6% (n = 200,000);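 active = activation above the screen-wide mean activation plus 3 SD, cut at about 130% in these data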
STAT3 blocker: IL-6 driven STAT3 reporter inhibitors, primary screen, U3A cells, luciferase, luminescence, MLSCN library; actives 0.89% (n = 190,000); IL-6 STAT3-luciferase reporter; host cell line lacks STAT1; inhibition, % at 5.5 µM;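 active = inhibition above the mean inhibition across all screened compounds plus 3 SD, cut at about 44% in these data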
STAT3 act: IL-6 driven STAT3 reporter potentiators, primary screen, U3A cells, luciferase, luminescence, MLSCN library | IL-6 STAT3-luciferase reporter; 100% = signal with IL-6 EC80 alone | activation (% of control), % at 5.6 µM | actives 0.91% (n = 190,000) | AID 871, 2007;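 active = activation above the screen-wide mean of compound activation plus 3 SD, cut at about 130% in these data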
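Detection: reporter luminescence signal / Assay system: STAT1-lacking human U3A cells, STAT3 luciferase reporter / Incubation: compound pre-incubation 1 h before IL-6, then 6 h stimulation at 37 °C / Control set: IL-6-only high control / Read-out: % activation relative to IL-6 control / Probe or stimulus: Interleukin-6, 33 ng/mL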
Hits are given with their value; i = inactive; nt = not tested or not shown. Rows were chosen to be rich in hits. Some 4.9% of all compounds tested hit in one or more screens of this group.

SMILES	STAT1 blocker	FLuc stim CS	FLuc inh counter	STAT1 act	STAT3 blocker	STAT3 act
Cc1ccc(C(=O)Nc2nc3ccccc3n2CCN2CCCC2)cc1	i	i	i	141	i	157
CCN=C1S/C(=C\c2ccc(OC)c(OCC)c2)C(=O)N1CC	i	i	i	i	i	i
O=C(Cc1ccc(Br)cc1)c1ccc(O)cc1O	i	i	i	130.2	i	i
COc1ccc(CNC(=O)c2ccc3nccnc3c2)cc1	i	i	i	i	i	i
O=C(CN1C(=O)C2C3C=CC(C3)C2C1=O)Nc1ccc(S(=O)(=O)N2CCCCC2)cc1 (stereo not drawn)	i	i	i	i	i	i
COc1ccc2cc(/C=C/C(=O)c3ccco3)c(Cl)nc2c1	i	i	i	i	i	i
Cc1ccc(/C=C/C(=O)c2ccccc(=O)c2O)cc1C	i	i	i	i	i	i
CCc1c(C)[nH]n(-c2nc(-c3ccccc3)cs2)c1=O	i	i	i	i	i	i
CCOC(=O)c1ccccc1N/C=C/C(=O)c1cccs1	i	i	i	i	i	i
CCN(Cc1ccccc1)Cc1nnnn1Cc1ccccc1	i	i	i	i	i	i
N/C(=N\OC(=O)c1ccc(Br)o1)c1cccnc1	i	i	i	130.7	i	i
Clc1ccc(-c2nnc(N3CCCC3)nn2)cc1	i	i	i	137.0	i	i
O=C(CCc1nnc(CCCCc2ccccc2)o1)NCCc1cccnc1	i	i	i	i	i	i
CCN1C(=O)S/C(=C\c2ccc(N3CCOCC3)cc2C)C1=O	i	i	i	144	i	i
O=C(Nc1cccc2ncccc12)C(c1ccccc1)c1ccccc1	i	i	i	i	i	i
Cc1csc(C(C#N)C(=O)c2cc3ccccc3o2)n1 (stereo not drawn)	i	i	87.8	i	i	i
CC(C)(C)c1cc(NCCCn2ccnc2)n2ncc(-c3ccc(Cl)cc3)c2n1	i	i	i	i	i	i
O=C(CCC(=O)N1CCc2ccccc21)N1CCc2ccccc21	i	nt	nt	i	i	i
COc1ccccc1NC(=O)c1oc2ccc(C)cc2c1C	i	i	i	129.0	i	i
c1ccc(-c2noc(-c3ccncc3)n2)nc1	i	i	i	i	i	i
O=C(C[n+]1ccc(C(=O)N/N=C/c2ccc(Cl)cc2Cl)cc1)c1ccccc1	i	i	i	i	i	i
C#CCN1C(=O)S/C(=C\c2ccc(N3CCOCC3)cc2C)C1=O	i	i	i	132	i	i
CN1CCN(c2nc(-c3cc4ccccc4o3)cs2)CC1	i	i	i	129.0	i	i
Cc1ccc(C(=O)O/N=C(\N)c2cccnc2)cc1[N+](=O)[O-]	i	i	74.6	i	i	i
c1coc(CNc2ncnc3c2oc2ccccc23)c1	i	i	i	i	i	i
SMILES	STAT1 blocker	FLuc stim CS	FLuc inh counter	STAT1 act	STAT3 blocker	STAT3 act
CC(=O)OCC12COC3c4ccccc4OC(C)(CC1C)C3C2C (stereo not drawn)	i	i	i	i	i	i
O=C(C(=O)N1CCCC1CO)N1CCCC1CO (stereo not drawn)	i	i	i	i	i	i
Cc1cc(/C=C2\SC(=S)N(Cc3ccco3)C2=O)c(C)n1-c1cccnc1	i	i	i	i	i	i
O=C1c2ccccc2C(=O)C1c1ccnc2ccccc12	43	i	91	i	58	i
O=C(NCCC1=CCCCC1)c1cnc2n(c1=O)CCS2	i	i	i	133.1	i	i
O=C(COc1ccccc1)Nc1nc2ccccc2[nH]1	i	i	i	128.8	i	i
COc1ccc(Cn2cc(C(=O)O)c(=O)c3ccccc32)cc1	i	i	i	i	i	i
C1=C(c2cccc3ccccc23)N2CCN=C2S1	i	i	i	i	i	150.4
N#Cc1ccc(OCC(=O)OCC(=O)NCCC2=CCCCC2)cc1	i	i	i	i	i	i
COc1ccc(N2CCN(C(=O)c3ccccc3Br)CC2)c([N+](=O)[O-])c1	i	i	i	i	i	i
CC(C)CC(=O)Nc1ccc2oc(-c3ccncc3)nc2c1	i	i	i	i	i	i
CC(=O)NC1CCCN(O)C(=O)/C=C(\C)CCOC(=O)C(NC(C)=O)CCCN(O)C(=O)/C=C(\C)CCOC(=O)C(NC(C)=O)CCCN(O)C(=O)/C=C(\C)CCOC1=O (stereo not drawn)	i	i	i	i	nt	nt
CCOC(=O)c1cc2c(s1)-c1ccccc1CC2	i	i	i	131.2	i	174.2
Cc1cccc(Cc2nnc(CCC(=O)N(C)C3CCOC3)o2)c1 (stereo not drawn)	i	i	i	i	i	i
Cc1cccc(Cc2nnc(CCC(=O)N(CC3CC3)CC3CCCO3)o2)c1 (stereo not drawn)	i	i	i	136	i	i
CCn1ccc(C(=O)N2CCOCC2)n1	i	i	i	i	i	i
CCOC(=O)c1cnc(SCc2ccc(C)cc2)nc1N	i	i	i	140.1	i	i
CCCOC1CCCN(C(=O)CCc2nnc(Cc3cccc(C)c3)o2)C1 (stereo not drawn)	i	i	i	143	i	i
CC(C)C(=O)Nc1cccc(C(=O)Nc2ccccc2C(=O)O)c1	i	i	61	i	i	i
N#Cc1cc(C(=O)c2ccccc2OCC(=O)Nc2ccccc2)cn(C2CCCCC2)c1=O	i	i	i	i	i	i
O=C(CNS(=O)(=O)c1cccs1)NCc1ccccc1	i	i	i	i	i	i
CCN=C1S/C(=C\c2sccc2C)C(=O)N1CC	i	i	i	130	i	i
O=C(Cn1cnc2ccccc2c1=O)NCc1ccc2c(c1)OCO2	i	i	i	i	i	i
O=C(COc1ccccc1C(=O)c1cnn(-c2ccccc2)c1)Nc1ccccc1	i	i	74	i	i	i
O=C(COC(=O)c1ccccc1[N+](=O)[O-])c1ccc(C2CCCCC2)cc1	i	i	80	i	i	i
SMILES	STAT1 blocker	FLuc stim CS	FLuc inh counter	STAT1 act	STAT3 blocker	STAT3 act
CCOC(=O)c1c(-c2ccccc2)nc2cc(C)ccn12	i	i	i	133.3	i	i
COC(=O)c1ccccc1NC(=O)c1ccc(-c2ccc(Br)cc2)o1	i	i	i	138	i	i
COc1ccccc1Oc1ncnc2c1oc1ccccc12	i	i	i	i	i	i
CCNc1nc(NC(C)C)nc(N(n2cnnc2)S(=O)(=O)c2ccc(C)cc2)n1	i	i	i	i	i	i
COc1ccccc1Oc1ccc(N/C=C/C(=O)c2ccco2)cc1	i	i	i	143.1	i	i
O=C(/C=C/c1ccc(Cl)cc1Cl)c1ccc[nH]1	i	i	51.6	i	i	i
c1ccc2c(c1)NCCS2	i	i	i	i	i	i

High-throughput results: PubChem BioAssay, several laboratories
